# Published values gathered from unrelated publications.
# Compare with care: the assays were run in different laboratories.
Structure (SMILES),assay,system,conditions,endpoint,value
CC(=O)c1c(C)c2cnc(Nc3ccc(C4CCN(CCS(C)(=O)=O)CC4)cn3)nc2n(C2CCCC2)c1=O,metabolic stability,"mouse, liver microsomes",,half-life,72.2 min
C#Cc1nc(C(=O)N2CCC(NC(=O)c3cnc(-c4ccccc4)s3)(c3nc4ccccc4n3C)CC2)cs1,metabolic stability,"mouse, liver microsomes",,half-life,~20 min
Cc1[nH]c(C)c(S(=O)(=O)Nc2ccc(S(F)(F)(F)(F)F)cc2)c1C(=O)N1CCC(F)(F)C1,metabolic stability,"mouse, liver microsomes",,half-life,20 min
CN1CCC[C@H]1c1cccnc1,,"rat, plasma","intravenous, 0.1 mg/kg",half-life,68 min
Cc1ccc2cc(N3CCC4(O)C(=O)c5cc(C)c(C)cc5N=C34)ccc2n1 (stereo not shown),,"rat, plasma","intravenous, 2 mg/kg",half-life,186 min
CC[C@H](C)CCCCC(=O)N[C@@H](CCN)C(=O)N[C@H](C(=O)N[C@@H](CCN)C(=O)N[C@H]1CCNC(=O)[C@H]([C@@H](C)O)NC(=O)[C@H](CCN)NC(=O)[C@H](CCN)NC(=O)[C@H](CC(C)C)NC(=O)[C@@H](CC(C)C)NC(=O)[C@H](CCN)NC1=O)[C@@H](C)O,,"male Sprague-Dawley rat, plasma","intravenous, 5 mg/kg",C0,15400 ng/mL
CC(C)CC(=O)OC[C@H]1O[C@@](C#N)(c2ccc3c(N)ncnn23)[C@H](O)[C@@H]1O,metabolic stability,"mouse, hepatocytes",5 µM,half-life,< 4.36 min
Cl.Cn1c(=O)n(CCCCN2CCC3(CC2)OCc2ccccc23)c2ccccc21,,"male Sprague-Dawley rat, plasma","intravenous, 10 mg/kg",half-life,216 min
Cc1[nH]c(C)c(S(=O)(=O)Nc2ccc(S(=O)(=O)F)c(Cl)c2)c1C(=O)N1CCC(F)(F)C1,metabolic stability,"mouse, liver microsomes",,half-life,32 min
O=c1c2cc(Cl)c(CO)cc2[nH]c(=S)n1Cc1cncnc1,metabolic stability,"mouse, liver microsomes","1 µM, pH 7.4",half-life,57.9 min
